# Target: Androgen receptor (Homo sapiens) (UniProt P10275)
# Assay: Percent displacement of [3H]DHT binding to human androgen receptor expressed in Escherichia coli strain HB-101 at 10 uM
# Method in brief: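 GST-hAR ligand-binding domain expressed in E. coli HB-101 (1 mM IPTG, 27 °C, 4.5 h); crude sonicate diluted to 0.3-0.5 mg/mL protein (20 mM Tris-HCl pH 8.0, 0.3 M KCl, 1 mM EDTA). Incubated 15 h at 4 °C in dark with 4 nM [3H]DHT and 1 μM triamcinolone acetonide (final). Nonspecific binding measured with 200-fold unlabeled DHT. Dextran/γ-globulin-charcoal separation, supernatant scintillation-counted.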
# UniProt P10275, sequence (P10275 whole entry): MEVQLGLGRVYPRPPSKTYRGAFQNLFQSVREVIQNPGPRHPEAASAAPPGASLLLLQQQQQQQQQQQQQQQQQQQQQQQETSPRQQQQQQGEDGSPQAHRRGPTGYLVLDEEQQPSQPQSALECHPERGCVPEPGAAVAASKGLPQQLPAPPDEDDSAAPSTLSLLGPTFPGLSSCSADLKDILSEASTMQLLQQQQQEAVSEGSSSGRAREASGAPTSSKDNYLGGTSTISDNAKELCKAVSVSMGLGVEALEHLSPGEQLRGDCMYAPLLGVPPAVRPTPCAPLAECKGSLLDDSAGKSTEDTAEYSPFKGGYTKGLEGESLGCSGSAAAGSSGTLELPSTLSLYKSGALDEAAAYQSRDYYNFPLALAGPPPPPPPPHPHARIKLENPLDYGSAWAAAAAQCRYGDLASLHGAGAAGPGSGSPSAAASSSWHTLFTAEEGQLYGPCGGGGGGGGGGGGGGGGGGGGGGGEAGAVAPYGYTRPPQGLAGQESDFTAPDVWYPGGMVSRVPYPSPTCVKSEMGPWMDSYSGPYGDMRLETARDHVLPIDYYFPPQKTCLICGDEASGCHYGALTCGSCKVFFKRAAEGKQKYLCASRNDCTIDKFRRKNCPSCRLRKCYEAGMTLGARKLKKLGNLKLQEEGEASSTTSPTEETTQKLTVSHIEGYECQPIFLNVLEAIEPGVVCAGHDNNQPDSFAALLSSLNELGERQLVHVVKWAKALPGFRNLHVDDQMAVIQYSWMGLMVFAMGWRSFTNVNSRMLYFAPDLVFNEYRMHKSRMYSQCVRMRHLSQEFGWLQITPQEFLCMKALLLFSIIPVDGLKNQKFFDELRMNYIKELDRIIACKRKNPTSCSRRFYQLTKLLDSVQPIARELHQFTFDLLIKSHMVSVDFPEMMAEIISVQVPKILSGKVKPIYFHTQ
row,Substance,Binding affinity [%]
1,"1-Hydroxymethyl-7-(4-nitrophenyl)-1,7-dicarba-closododecaborane",60
2,"1-Hydroxymethyl-12-(4-cyanophenyl)-1,12-dicarbacloso-dodecaborane",54
3,"1-(4-Hydroxybutyl)-12-(3-nitrophenyl)-1,12-dicarbacloso-dodecaborane",20
4,"1-Hydroxymethyl-12-(3-cyanophenyl)-1,12-dicarbacloso-dodecaborane",95
5,"1-(4-Nitrophenyl)-1,12-dicarba-closo-dodecaborane",29
6,"1-Methoxycarbonyl-12-(3-nitrophenyl)-1,12-dicarbacloso-dodecaborane",18
7,"1-Hydroxymethyl-12-(4-nitrophenyl)-1,12-dicarba-closodod caborane",55
8,"1-Hydroxymethyl-12-(3-nitrophenyl)-1,12-dicarba-closododecaborane",97
9,"1-(3-Hydroxypropyl)-12-(3-nitrophenyl)-1,12-dicarbacloso-dodecaborane",39

# Continued, values first:
row,Binding affinity [%],Substance
1,36,"1-(3-Nitrophenyl)-1,12-dicarba-closo-dodecaborane"
2,53,"1-Hydroxy-12-(4-nitrophenyl)-1,12-dicarba-closo-dodecaborane"
3,35,"1-(3-Nitrophenyl)-1,12-dicarba-closo-dodecaborane-1-carboxylic Acid"
4,66,"1-Hydroxy-12-(3-cyanophenyl)-1,12-dicarba-closo-dodecaborane"
5,54,"1-Hydroxymethyl-7-(3-nitrophenyl)-1,7-dicarba-closododecaborane"
6,63,"1-(2-Hydroxyethyl)-12-(3-nitrophenyl)-1,12-dicarbacloso-dodecaborane"
7,50,"1-Hydroxy-12-(4-cyanophenyl)-1,12-dicarba-closo-dodecaborane"
8,75,"1-Hydroxy-12-(3-nitrophenyl)-1,12-dicarba-closo-dodecaborane"
